Assay results pooled from the literature.
Each line is one published result; the experiments were not run side by side.
Target: Mitogen-activated protein kinase 7 (MAPK7, Homo sapiens, UniProt Q13164)

SMILES	read-out	technique	tested at	remaining binding [%]
Cc1noc([C@H]2C[C@@H](c3ccc(C(F)(F)F)cc3)CN(C(=O)N3CCS(=O)(=O)C3)C2)n1	cell-free assay	competition with immobilised ligand	1 µM	87
FC(F)(F)Oc1cccc(-c2cnc3ccc(-c4ccncc4)nn23)c1	cell-free assay	competition with immobilised ligand	5 µM	99
Nc1ncc2c(n1)-c1c([nH]c3ccc(C#CC4CC4)cc13)CCCC2	binding	competition with immobilised ligand	1 µM	85
CN(C)C(=O)Cn1cc(-c2nc([C@@](C)(c3ccc(-c4cnc(N)nc4)cc3)C3CC3)no2)cn1	cell-free assay	competition with immobilised ligand	1 µM	90
N[C@@H]1CCN(c2nccc(-c3cnn4ncccc34)n2)C1	binding	–	1 µM	100
N#Cc1ccc(Nc2ccc3[nH]c(=O)[nH]c3c2)c(Cl)c1	cell-free assay	competition with immobilised ligand	1 µM	100
C=CC(=O)N1CCC(C(=O)NCC(=O)N2CCN(c3nc(-c4cnc(N)nc4C(F)F)nc(N4CCOCC4)n3)CC2)CC1	binding	competition with immobilised ligand	1 µM	100
CNC(=O)[C@@H]1CC[C@@H](n2c(-c3ccc4cnccc4c3)nc3ccc(C(=O)NCc4cccc(C(N)=O)c4)cc32)C1	binding	competition with immobilised ligand	1 µM	100
C[C@@H]1CCN(c2nccc(-c3cnn4ncccc34)n2)C1	binding	–	1 µM	100
O=C(NCC1CCOCC1)c1n[nH]cc1NC(=O)c1c(F)cccc1F	binding	competition with immobilised ligand	1 µM	90
CN(c1nccc(-c2cnn3ncccc23)n1)C1CC1	binding	–	1 µM	100
O=C(c1ccc(Nc2ncc(Cl)c(-c3cc4ccccc4s3)n2)cc1)N1CCC(N2CCCC2)CC1	binding	competition with immobilised ligand	1 µM	60
F[C@@H]1CCN(c2nccc(-c3cnn4ncccc34)n2)C1	binding	–	1 µM	100
FC(F)(F)c1ccc2c(c1)nc(-c1cccnc1)n2C1CC1	cell-free assay	competition with immobilised ligand	1 µM	100
CN(CCCC(F)(F)F)c1nccc(-c2cnn3ncccc23)n1	binding	–	1 µM	100
c1cncc(-c2cccc(Nc3nccc(NC4CCCCC4)n3)c2)c1	binding	competition with immobilised ligand	10 µM	92
CN([C@@H]1CCc2c(CC(=O)O)c3cc(S(C)(=O)=O)ccc3n2C1)S(=O)(=O)c1ccc(F)cc1	cell-free assay	competition with immobilised ligand	1 µM	96
CCN1CCN(Cc2ccc(C(=O)Nc3ccc(C)c(Oc4ccc5c(c4)CC(=O)N5)c3)cc2C(F)(F)F)CC1	binding	competition with immobilised ligand	1 µM	100
c1cnn2ncc(-c3ccnc(N4CCC45COC5)n3)c2c1	binding	–	1 µM	87
CN([C@@H]1CCc2c(CC(=O)O)c3ccccc3n2C1)S(=O)(=O)c1ccc(F)cc1	cell-free assay	competition with immobilised ligand	1 µM	100
O=C(c1ccc(Nc2nccc(-c3cc4ccccc4s3)n2)cc1)N1CCC(N2CCCC2)CC1	binding	competition with immobilised ligand	1 µM	100
C[C@@]1(Cc2ccc(C#N)cc2)C(=O)N(c2cc(Cl)cc(Cl)c2)c2ncc(C(=O)NC3(c4nc(C5CCC5)no4)CC3)n21	cell-free assay	competition with immobilised ligand	1 µM	100
O=C(NCCCN1CCOCC1)c1ccc(Nc2nccc(-c3cc4ccccc4s3)n2)cc1	binding	competition with immobilised ligand	1 µM	87
